According to ChEMBL document CHEMBL3045489, “Synthesis, fungicidal activity, and QSAR of a series of 2-dichlorophenyl-3-triazolylpropyl ethers” (J Agric Food Chem, 2000):
≈ marks a conversion by molar mass, not a printed value. Calls of active or inactive are those of the source. The calls are words filed in the database; no cut-off is given here.

How the values were obtained:
Ustilago maydis [1] = assay: Antifungal activity against Ustilago maydis assessed as inhibition of radial growth on potato dextrose; assay type: functional, organism-based; conditions: Mycosarcoma maydis
[2] = biological target: T1, Lanosterol 14-alpha demethylase (Mycosarcoma maydis) (UniProt P49602); assay: Inhibition of 14alpha-demethylase Ustilago maydis ATCC 14826 assessed as reduction in eburicol at 20 mg/ml (reference value: 3.4%); design: scale not given: the % may be the effect or the level left
T1 sequence (whole entry): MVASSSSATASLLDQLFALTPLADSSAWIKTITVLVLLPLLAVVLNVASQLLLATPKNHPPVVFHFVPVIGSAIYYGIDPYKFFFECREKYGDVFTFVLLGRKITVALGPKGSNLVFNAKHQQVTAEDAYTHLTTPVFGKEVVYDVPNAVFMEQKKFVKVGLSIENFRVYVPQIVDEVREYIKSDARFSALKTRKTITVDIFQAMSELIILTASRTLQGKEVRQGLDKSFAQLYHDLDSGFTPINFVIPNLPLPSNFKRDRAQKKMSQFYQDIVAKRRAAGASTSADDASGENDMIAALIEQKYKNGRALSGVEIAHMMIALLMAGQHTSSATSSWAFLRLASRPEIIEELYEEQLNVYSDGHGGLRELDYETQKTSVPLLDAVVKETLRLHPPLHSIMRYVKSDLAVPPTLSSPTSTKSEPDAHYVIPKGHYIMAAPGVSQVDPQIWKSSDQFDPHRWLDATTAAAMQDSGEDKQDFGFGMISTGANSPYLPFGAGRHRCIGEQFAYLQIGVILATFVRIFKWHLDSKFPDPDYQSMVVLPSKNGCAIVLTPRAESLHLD
Procedure, shortened: (§1)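 Actively growing broth cultures of U. maydis ATCC 14826 were incubated 18 h with increasing compound concentrations. Sterols were then extracted and analysed, and 14α-demethyl and 14α-methyl sterols quantified.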

Oculimacula yallundae = assay: Antifungal activity against Oculimacula yallundae assessed as inhibition of radial growth on potato dextrose; assay type: functional, organism-based
Procedure, shortened: (§2)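 Radial growth inhibition on potato dextrose or Czapek agar across 100-0.1 mg L-1. ED50 calculated for each compound.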

Botrytis cinerea = assay: Antifungal activity against Botryotinia fuckelianaassessed as inhibition of radial growth on potato dextrose; assay type: functional, organism-based; procedure, shortened: as §2
[3] = biological target: T1, Lanosterol 14-alpha demethylase (Mycosarcoma maydis); assay: Inhibition of 14alpha-demethylase Ustilago maydis ATCC 14826 assessed as reduction in ergosterol at 20 mg/ml (reference value: 61%); design: scale not given: the % may be the effect or the level left; procedure, shortened: as §1
[4] = biological target: T2, Lanosterol 14-alpha demethylase (Mycosarcoma maydis, UniProt P49602); assay: Inhibition of 14alpha-demethylase Ustilago maydis ATCC 14826 assessed as reduction in 14alpha-methylfecosterol; conditions: read-out: I50 (converted); procedure, shortened: as §1
T2 sequence (P49602 whole entry): T1 sequence (whole entry)

[5] = biological target: T1, Lanosterol 14-alpha demethylase (Mycosarcoma maydis); assay: Inhibition of 14alpha-demethylase Ustilago maydis ATCC 14826 assessed as reduction in 14alpha-methylfecosterol at 20 mg/ml (reference value: 0.4%); design: scale not given: the % may be the effect or the level left; procedure, shortened: as §1
Podosphaera fuliginea [6] = assay: Fungicidal activity against Podosphaera fuliginea inoculated in […] placed in growth room after 24 hr incubation assessed as direct protection after 6 to 10 days; assay type: functional
Cercospora beticola = assay: Antifungal activity against Cercospora beticola assessed as inhibition of radial growth on potato dextrose; assay type: functional, organism-based; procedure, shortened: as §2
Uromyces appendiculatus [7] = assay: Fungicidal activity against Uromyces appendiculatus inoculated in Phaseolus vulgaris placed in growth room after 24 hr incubation assessed as disease cure after 24 hr of inoculation; assay type: functional
Procedure, shortened: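 Bean rust curative test with the same plants, spray formulation (acetone/water 1:4 with Tween 20), 100 to 0.001 mg L-1 range and U. appendiculatus inoculum (1 × 10^5 spores mL-1). Compound applied 24 h after inoculation. Read-out expressed as MIC.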

Uromyces appendiculatus [8] = assay: Fungicidal activity against Uromyces appendiculatus inoculated in Phaseolus vulgaris placed in growth room after 24 hr incubation assessed as direct protection after 6 to 10 days; assay type: functional
Procedure, shortened: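 Bean plants grown at 22 ± 1 °C, 80 ± 10% RH. Compound in acetone/water (1:4 v/v) with Tween 20 (0.4 mg mL-1) was sprayed on leaves until moist at 100 to 0.001 mg L-1. One day later leaves were inoculated with U. appendiculatus uredospores (1 × 10^5 spores mL-1), held 24 h at 22 ± 2 °C and 100% RH, then moved to the growth room. Scored at 6, 8 and 10 days as MIC.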

[9] = biological target: T1, Lanosterol 14-alpha demethylase (Mycosarcoma maydis); assay: Inhibition of 14alpha-demethylase Ustilago maydis ATCC 14826 assessed as reduction in obtusifoliol at 20 mg/ml (reference value: 0.7%); design: scale not given: the % may be the effect or the level left; procedure, shortened: as §1
Pyrenophora teres = assay: Antifungal activity against Pyrenophora teres assessed as inhibition of radial growth on potato dextrose; assay type: functional, organism-based
Fusarium graminearum = assay: Antifungal activity against Fusarium graminearum assessed as inhibition of radial growth on potato dextrose; assay type: functional, organism-based; procedure, shortened: as §2
Bipolaris maydis = assay: Antifungal activity against Cochliobolus heterostrophus assessed as inhibition of radial growth on potato dextrose; assay type: functional, organism-based; procedure, shortened: as §2
Ustilago maydis [10] = assay: Antifungal activity against Ustilago maydis sporidia assessed as cell division at 0.25 to 50 mg/ml by light microscopy; assay type: functional, organism-based; conditions: Mycosarcoma maydis
Procedure, shortened: (§3)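 U. maydis sporidia grown in Coursen and Sisler broth and treated at 0.25 to 50 mg mL-1 for 18 h. Cell morphology and division examined by interference contrast (Nomarski) and fluorescence microscopy.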

Podosphaera fuliginea [11] = assay: Fungicidal activity against Podosphaera fuliginea inoculated in […] placed in growth room after 24 hr incubation assessed as disease cure after 24 hr of inoculation; assay type: functional
Ustilago maydis [12] = assay: Antifungal activity against Ustilago maydis sporidia assessed as swollen, multicellular and branched sporidia at 0.25 to 50 mg/ml measured after 18 hr by light microscopy; assay type: functional, organism-based; conditions: Mycosarcoma maydis; procedure, shortened: as §3

Row | SMILES | EC50 (Ustilago maydis [1]) [µg/mL] | Activity [2] [%] | EC50 (Oculimacula yallundae) [µg/mL] | EC50 (Botrytis cinerea) [µg/mL] | Activity [3] [%] | IC50 [4] [nM] | Activity [5] [%] | MIC (Podosphaera fuliginea [6]) [µg/mL] | EC50 (Cercospora beticola) [µg/mL] | MIC (Uromyces appendiculatus [7]) [µg/mL] | MIC (Uromyces appendiculatus [8]) [µg/mL] | Activity [9] [%] | EC50 (Pyrenophora teres) [µg/mL] | EC50 (Fusarium graminearum) [µg/mL] | EC50 (Bipolaris maydis) [µg/mL] | Activity (Ustilago maydis [10]) | MIC (Podosphaera fuliginea [11]) [µg/mL] | Activity (Ustilago maydis [12])
1 | C=CCOCC(Cn1cncn1)c1ccc(Cl)cc1Cl (racemic) | 0.22 (≈ 0.705 µM) | 61.1 | 0.29 (≈ 0.929 µM) | 1.5 (≈ 4.8 µM) | 5.1 | 1730 | 8.8 | 30 (≈ 96.1 µM) | 0.21 (≈ 0.673 µM) | 28 (≈ 89.7 µM) | 200 (≈ 641 µM) | 20.6 | 1.4 (≈ 4.48 µM) | 8.5 (≈ 27.2 µM) | 0.16 (≈ 0.512 µM) |  |  | 
2 | FC(F)C(F)(F)OCC(Cn1cncn1)c1ccc(Cl)cc1Cl (stereo not drawn) [TETRACONAZOLE] | 0.25 (≈ 0.672 µM) |  | 0.45 (≈ 1.21 µM) | 1.2 (≈ 3.22 µM) |  |  |  | 0.05 (≈ 0.134 µM) | 0.12 (≈ 0.322 µM) | 25 (≈ 67.2 µM) | 25 (≈ 67.2 µM) |  | 0.4 (≈ 1.07 µM) | 4 (≈ 10.7 µM) | < 0.1 | Active | 0.9 (≈ 2.42 µM) | Active
